Measured values collected from several papers.
Lines come from different studies, so protocols differ.
Target: Rhodopsin kinase GRK1 (GRK1, Homo sapiens, UniProt Q15835)
Sequence (Q15835 1-563, as in one of the studies): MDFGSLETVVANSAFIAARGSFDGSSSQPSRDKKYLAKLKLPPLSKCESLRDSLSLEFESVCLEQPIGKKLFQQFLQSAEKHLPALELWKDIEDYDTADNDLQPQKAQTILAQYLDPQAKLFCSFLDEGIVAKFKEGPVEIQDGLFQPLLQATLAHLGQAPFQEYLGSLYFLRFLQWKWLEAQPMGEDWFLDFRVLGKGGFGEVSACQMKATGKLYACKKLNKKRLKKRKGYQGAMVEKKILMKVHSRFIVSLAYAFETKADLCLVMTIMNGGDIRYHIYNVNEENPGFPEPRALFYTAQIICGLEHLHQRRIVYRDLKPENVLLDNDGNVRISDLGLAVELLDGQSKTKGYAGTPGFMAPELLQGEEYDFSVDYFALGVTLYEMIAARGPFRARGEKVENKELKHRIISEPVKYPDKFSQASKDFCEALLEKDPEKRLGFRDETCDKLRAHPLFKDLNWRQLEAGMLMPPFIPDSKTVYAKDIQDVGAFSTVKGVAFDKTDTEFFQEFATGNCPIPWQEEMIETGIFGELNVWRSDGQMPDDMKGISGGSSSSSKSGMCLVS

Structure (SMILES) | read-out | technique | tested at | remaining binding [%]
N[C@H]1CCN(c2nccc(-c3cnn4ncccc34)n2)C1 | binding | – | 1 µM | 100
C[C@@]1(Cc2ccc(C#N)cc2)C(=O)N(c2cc(Cl)cc(Cl)c2)c2ncc(C(=O)NC3(c4nc(C5CCC5)no4)CC3)n21 | cell-free assay | competition with immobilised ligand | 1 µM | 100
CCN1CCN(Cc2ccc(C(=O)Nc3ccc(C)c(Oc4ccc5c(c4)CC(=O)N5)c3)cc2C(F)(F)F)CC1 | binding | competition with immobilised ligand | 1 µM | 100
CS(=O)(=O)c1cc(C2(NC(=O)c3cncc4c3cnn4-c3ccc(F)cc3)CC2)ccn1 | cell-free assay | competition with immobilised ligand | 1 µM | 87
c1cnn2ncc(-c3ccnc(N4CCC45COC5)n3)c2c1 | binding | – | 1 µM | 61
c1cncc(-c2cccc(Nc3nccc(NC4CCCCC4)n3)c2)c1 | binding | competition with immobilised ligand | 10 µM | 44
O=C(NCC1CCOCC1)c1n[nH]cc1NC(=O)c1c(F)cccc1F | binding | competition with immobilised ligand | 1 µM | 77
C=CC(=O)N1CCC(C(=O)NCC(=O)N2CCN(c3nc(-c4cnc(N)nc4C(F)F)nc(N4CCOCC4)n3)CC2)CC1 | binding | competition with immobilised ligand | 1 µM | 67
CS(=O)(=O)N1CCCC(NC(=O)[C@H](CCC2CCCCC2)NC(=O)c2ccc(CNc3ncnc4c3nnn4-c3ccccc3)cc2)C1 (stereo partly shown) | cell-free assay | competition with immobilised ligand | 0.1 µM | 94
CN(CCCC(F)(F)F)c1nccc(-c2cnn3ncccc23)n1 | binding | – | 1 µM | 100
O=C(c1ccc(Nc2ncc(Cl)c(-c3ccc(Cl)s3)n2)cc1)N1CCC(N2CCCC2)CC1 | binding | competition with immobilised ligand | 1 µM | 100
CC1=C(C#N)C(c2ccc3c(c2)c(NC(=O)c2ccccc2C)nn3C)C(C#N)=C(C)N1 | cell-free assay | competition with immobilised ligand | 1 µM | 88
CC1CCCN1c1nccc(-c2cnn3ncccc23)n1 (stereo not shown) | binding | – | 1 µM | 82
COc1cnc(Nc2cccc(S(N)(=O)=O)c2)nc1N1CCN(c2ccccc2)C(=O)C1 | binding | competition with immobilised ligand | 1 µM | 97
CCC(=O)N[C@@H]1CC[C@H](C(=O)N(C)c2ccc(-c3nc4ccccc4o3)cc2)C1 | cell-free assay | competition with immobilised ligand | 1 µM | 76
O=C(NCCCN1CCOCC1)c1ccc(Nc2ncc(Cl)c(-c3ccc(Cl)s3)n2)cc1 | binding | competition with immobilised ligand | 1 µM | 100
COc1cnc(Nc2cccc(S(N)(=O)=O)c2)nc1N1CCN(c2ccccc2)CC1 | binding | competition with immobilised ligand | 1 µM | 99
O=C(c1ccc(Nc2nccc(-c3cc4ccccc4s3)n2)cc1)N1CCC(N2CCCC2)CC1 | binding | competition with immobilised ligand | 1 µM | 93
C[C@H]1CCN(c2nccc(-c3cnn4ncccc34)n2)C1 | binding | – | 1 µM | 74
